# According to ChEMBL document CHEMBL3576816, “5'-Silylated 3'-1,2,3-triazolyl Thymidine Analogues as Inhibitors of West Nile Virus and Dengue Virus” (J Med Chem, 2015):
# Activity calls are given as the source filed them. The calls are words filed in the database; no cut-off is given here.
# Columns and labels:
# dengue virus type 3 = test: Displacement of [3H]-SAM from biotinylated Dengue virus 3 methyltransferase expressed in Escherichia coli at 20 uM preincubated for 20 mins followed by [3H]-SAM addition measured after 15 mins by scintillation counting analysis
# Outline: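 Biotinylated refolded E. coli-expressed DENV3 MTase (580 nM) with SPA beads (1.5 mg/mL) and 20 μM competitor (compound, SAM or sinefungin) in Tris pH 7.5 buffer with NaCl, KCl, MgCl2, MnCl2, CHAPS, 20 min at 23°C; 3H-SAM (425 nM) added, 15 min at 23°C, centrifuged, scintillation proximity counting.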
# [1] = Cytotoxicity against BHK cells infected with West Nile virus replicon assessed as cell viability after 3 days by CellTiter 96 aqueous one solution cell proliferation assay; type: cell-based, Mesocricetus auratus; details: hamster, 72 h
# Outline: (§1)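 WNV replicon BHK cells, about 3 × 10^3/well, plated without antibiotic selection; next day compound in DMSO (10 μM final for screening, or eight serial dilutions), 3 days at 37°C, 5% CO2. Tetrazolium reagent, absorbance 450 nm, triplicate means versus DMSO wells; CC50 = 50% reduction in proliferation; CC50s mean ± SD of two experiments, top dose 200 μM.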
# [2] = test system: Human immunodeficiency virus 1; test: Antiviral activity against HIV1; type: functional, organism-based
# [3] = target: Human immunodeficiency virus type 1 reverse transcriptase (Human immunodeficiency virus 1) (UniProt Q72547); test: Inhibition of HIV1 reverse transcriptase
# [4] = test system: unidentified influenza virus; test: Antiviral activity against Influenzae virus; type: functional, organism-based
# Human betaherpesvirus 5 = test: Antiviral activity against Human cytomegalovirus; type: functional, organism-based
# Hepatitis C virus = test: Antiviral activity against HCV; type: functional, organism-based; details: Hepacivirus hominis
# West Nile virus [5] = test: Antiviral activity against West Nile virus infected in BHK-WII RepRen1B cells assessed as inhibition of viral replication at 10 uM after 3 days by luciferase reporter gene assay relative to control; type: functional; details: 72 h
# Outline: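 Compound (DMSO, 10 μM final) added next day in triplicate; lycorine 1 μM served as control inhibitor. Three days on, live-cell Renilla substrate (1:1000 in phenol-red-free DME, 10% FBS) replaced medium. Luminescence measured; triplicate means compared with DMSO-alone wells.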
# [6] = Cytotoxicity against BHK cells infected with West Nile virus replicon assessed as cell viability at 10 uM after 3 days by CellTiter 96 aqueous one solution cell proliferation assay relative to control; type: cell-based, Mesocricetus auratus; details: hamster, bhk, 72 h, 10 µM; outline: as §1
# Dengue virus = test: Antiviral activity against Dengue virus infected in BHK pD2-hRucPac-2ATG cells assessed as inhibition of viral replication at 10 uM after 3 days by luciferase reporter gene assay relative to control; type: functional; details: 72 h
# Outline: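 Renilla luciferase-bearing DENV subgenomic replicon BHK cells, kept on 3 μg/mL puromycin, seeded at 1.5 × 10^3/well without selection. Next day, 10 μM final compound in DMSO added to triplicate wells; MPA 1 μM as control inhibitor. After 3 days, medium swapped for live-cell Renilla substrate (1:1000, phenol-red-free DME, 10% FBS). Luminescence read; triplicate mean compared with DMSO-only wells.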
# [7] = Cytotoxicity against BHK cells infected with Dengue virus replicon assessed as cell viability at 10 uM after 3 days by CellTiter 96 aqueous one solution cell proliferation assay relative to control; type: cell-based, Mesocricetus auratus; details: hamster, bhk, 72 h, 10 µM
# Outline: as §1, with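 “DENV” for “WNV”, “1.5” for “about 3”, “Tetrazolium (MTS-type)” for “Tetrazolium”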
# West Nile virus [8] = test: Antiviral activity against West Nile virus infected in BHK-WII RepRen1B cells assessed as inhibition of viral replication after 3 days by luciferase reporter gene assay; type: functional, organism-based; details: 72 h
SMILES,inhibition (dengue virus type 3),CC50 [1],Activity [2],inhibition [3],Activity [4],Activity (Human betaherpesvirus 5),Activity (Hepatitis C virus),inhibition at 10 µM (West Nile virus [5]),Activity [6],inhibition at 10 µM (Dengue virus),Activity [7],EC50 (West Nile virus [8])
Nc1ncnc2c1ncn2[C@@H]1O[C@H](C[C@@H](N)CC[C@H](N)C(=O)O)[C@@H](O)[C@H]1O,Active,–,–,–,–,–,–,–,–,–,–,–
Cc1cn([C@H]2C[C@H](NC(=O)c3cccc4ccccc34)[C@@H](CO[Si](C)(C)C(C)(C)C)O2)c(=O)[nH]c1=O,Active,> 200 µM,inactive,inactive,inactive,inactive,inactive,37%,94%,11%,99%,33 µM
COc1ccc2cc(C(=O)N[C@H]3C[C@H](n4cc(C)c(=O)[nH]c4=O)O[C@@H]3CO[Si](C)(C)C(C)(C)C)ccc2c1,–,–,inactive,inactive,inactive,inactive,inactive,95%,50%,92%,8%,–
Cc1cn([C@H]2C[C@H](NC(=O)c3c[nH]c4ccccc34)[C@@H](CO[Si](C)(C)C(C)(C)C)O2)c(=O)[nH]c1=O,–,–,inactive,inactive,inactive,inactive,inactive,19%,93%,90%,27%,–
Cc1cn([C@H]2C[C@H](n3nncc3-c3ccc(Oc4ccccc4)cc3)[C@@H](CO[Si](C)(C)C(C)(C)C)O2)c(=O)[nH]c1=O,–,–,inactive,inactive,inactive,inactive,inactive,95%,79%,95%,73%,–
C[S+](CC[C@H](N)C(=O)[O-])C[C@H]1O[C@@H](n2cnc3c(N)ncnc32)[C@H](O)[C@@H]1O (some centres not stated),Active,–,–,–,–,–,–,–,–,–,–,–
Cc1cn([C@H]2C[C@H](NC(=O)NC34CC5CC(CC(C5)C3)C4)[C@@H](CO[Si](C)(C)C(C)(C)C)O2)c(=O)[nH]c1=O,Active,16 µM,–,–,–,–,–,–,–,–,–,10 µM
Cc1cn([C@H]2C[C@H](n3nncc3-c3cccc4ccccc34)[C@@H](CO[Si](C)(C)C(C)(C)C)O2)c(=O)[nH]c1=O,–,–,inactive,inactive,inactive,inactive,inactive,100%,8%,99%,60%,–
Cc1cn([C@H]2C[C@H](NC(=O)c3ccc4ccccc4n3)[C@@H](CO[Si](C)(C)C(C)(C)C)O2)c(=O)[nH]c1=O,–,–,inactive,inactive,inactive,inactive,inactive,24%,89%,51%,98%,–
COc1ccc2cc(-c3cnnn3[C@H]3C[C@H](n4cc(C)c(=O)[nH]c4=O)O[C@@H]3CO[Si](C(C)C)(C(C)C)C(C)C)ccc2c1,–,–,inactive,inactive,inactive,inactive,inactive,98%,67%,98%,53%,–
Cc1cn([C@H]2C[C@H](n3nncc3COc3ccccc3)[C@@H](CO[Si](C)(C)C(C)(C)C)O2)c(=O)[nH]c1=O,–,–,inactive,inactive,inactive,inactive,inactive,50%,100%,28%,84%,–
Cc1cn([C@H]2C[C@H](N)[C@@H](CO[Si](C)(C)C(C)(C)C)O2)c(=O)[nH]c1=O,–,–,inactive,inactive,inactive,inactive,inactive,0%,100%,0%,100%,–
Cc1cn([C@H]2C[C@H](NC(=O)c3ccc4ccccc4c3)[C@@H](CO[Si](C)(C)C(C)(C)C)O2)c(=O)[nH]c1=O,–,–,inactive,inactive,inactive,inactive,inactive,99%,51%,98%,10%,–
Cc1cn([C@H]2C[C@H](N3C(=O)CSC3c3c4ccccc4cc4ccccc34)[C@@H](CO[Si](C)(C)C(C)(C)C)O2)c(=O)[nH]c1=O (mixture of isomers),Active,27 µM,inactive,inactive,inactive,inactive,inactive,85%,90%,46%,97%,9 µM
Cc1cn([C@H]2C[C@H](NC(=O)C(c3ccccc3)(c3ccccc3)c3ccccc3)[C@@H](CO[Si](C)(C)C(C)(C)C)O2)c(=O)[nH]c1=O,Active,15 µM,inactive,inactive,inactive,inactive,inactive,54%,100%,28%,100%,9.9 µM
COc1ccc2cc(-c3cnnn3[C@H]3C[C@H](n4cc(C)c(=O)[nH]c4=O)O[C@@H]3CO[Si](c3ccccc3)(c3ccccc3)C(C)(C)C)ccc2c1,–,–,inactive,inactive,inactive,inactive,inactive,99%,38%,100%,11%,–
Cc1cn([C@H]2C[C@H](n3nncc3-c3cc4ccccc4c4ccccc34)[C@@H](CO[Si](C)(C)C(C)(C)C)O2)c(=O)[nH]c1=O,–,–,inactive,inactive,inactive,inactive,inactive,99%,69%,21%,100%,–
Cc1cn([C@H]2C[C@H](n3nncc3C3CC3)[C@@H](CO[Si](C)(C)C(C)(C)C)O2)c(=O)[nH]c1=O,–,–,inactive,inactive,inactive,inactive,inactive,21%,100%,6.4%,93%,–
Cc1cn([C@H]2C[C@H](N3C(=O)CSC3c3ccccc3)[C@@H](CO[Si](C)(C)C(C)(C)C)O2)c(=O)[nH]c1=O (mixture of isomers),–,–,inactive,inactive,inactive,inactive,inactive,26%,94%,22%,98%,–
Cc1cn([C@H]2C[C@H](n3cc(-c4cc5ccccc5c5ccccc45)nn3)[C@@H](CO[Si](C)(C)C(C)(C)C)O2)c(=O)[nH]c1=O,–,–,inactive,inactive,inactive,inactive,inactive,97%,100%,77%,81%,–
